Assay results reported in ChEMBL document CHEMBL4425108, “A Selective and Slowly Reversible Inhibitor of l-Type Amino Acid Transporter 1 (LAT1) Potentiates Antiproliferative Drug Efficacy in Cancer Cells” (J Med Chem, 2016).
pIC50: −log10 of the molar value. Calls of active or inactive are those of the source. The calls are words filed in the database; no cut-off is given here.

Experiments:
[1] = Fraction unbound in mouse prostate at 23 umol/kg, ip administered as bolus by LC-MS analysis; assay type: ADME, organism-based, Prostate gland
Method in brief: (§1)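 Unbound fraction was measured by equilibrium dialysis at 100 µM in mouse plasma and in brain, liver, kidney, heart and prostate homogenates.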

[2] = Cmax in mouse heart at 23 umol/kg, ip administered as bolus by LC-MS analysis; assay type: ADME, organism-based; design: dose 23 umol/kg, route intraperitoneal; settings: in vivo
Method in brief: (§2)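 Male adult mice (25 ± 5 g) given a single i.p. bolus at 23 µmol/kg. The dosing solution was 1.36 mM in 10% (v/v) DMSO, 20% (w/v) hydroxypropyl-β-cyclodextrin and 0.9% NaCl. Animals were decapitated at seven time points from 10 to 480 min. Plasma and tissues were acetonitrile-precipitated with repaglinide internal standard and analysed by LC-MS. Parameters were derived from concentration–time data, mean ± SEM (n=3).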

[3] = Terminal half life in mouse prostate at 23 umol/kg, ip administered as bolus by LC-MS analysis; assay type: ADME, organism-based, Prostate gland; settings: read-out: beta t1/2
Method in brief: (§3)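 Adult male mice (25 ± 5 g) given a single i.p. bolus of 23 µmol/kg, dosing solution 1.36 mM in 10% (v/v) DMSO, 20% (w/v) hydroxypropyl-β-cyclodextrin, 0.9% NaCl in water. Decapitation at time points 10–480 min; plasma, brain, liver, prostate, kidney, heart collected. Acetonitrile precipitation with repaglinide internal standard, LC-MS (ESI positive). tmax and t½β taken from concentration-time data; mean ± SEM, n=3.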

[4] = Plasma concentration in mouse at 23 umol/kg, ip measured after 180 mins; assay type: ADME, organism-based
[5] = molecular target: T1, Large neutral amino acids transporter small subunit 1 (Homo sapiens, UniProt Q01650); assay: Inhibition of LAT1 in human MCF7 cells assessed as potentiation of bestatin-induced antiproliferative activity by measuring reduction in cell viability at 100 uM measured after 48 hrs by resazurin dye-based fluorimetric analysis
Method in brief: (§4)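 MCF-7 cells seeded 2 × 10^4/well on collagen-coated plates, treated one day later in growth medium with inhibitor (25 or 100 µM) plus bestatin or cisplatin (100 µM) for up to 3 days. Viability read daily by resazurin fluorescence (ex 560/em 590 nm). Viability is treated relative to untreated control. Mean ± SD, n=3.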

[6] = molecular target: T2, Large neutral amino acids transporter small subunit 2 (Homo sapiens) (UniProt Q9UHI5); assay: Competitive inhibition of [14C]-L-alanine uptake at LAT2 in human MCF7 cells at 25 uM preincubated for 5 mins followed by addition of substrate measured during 5 mins by liquid scintillation counting; assay type: cell-based
T2 sequence (whole entry): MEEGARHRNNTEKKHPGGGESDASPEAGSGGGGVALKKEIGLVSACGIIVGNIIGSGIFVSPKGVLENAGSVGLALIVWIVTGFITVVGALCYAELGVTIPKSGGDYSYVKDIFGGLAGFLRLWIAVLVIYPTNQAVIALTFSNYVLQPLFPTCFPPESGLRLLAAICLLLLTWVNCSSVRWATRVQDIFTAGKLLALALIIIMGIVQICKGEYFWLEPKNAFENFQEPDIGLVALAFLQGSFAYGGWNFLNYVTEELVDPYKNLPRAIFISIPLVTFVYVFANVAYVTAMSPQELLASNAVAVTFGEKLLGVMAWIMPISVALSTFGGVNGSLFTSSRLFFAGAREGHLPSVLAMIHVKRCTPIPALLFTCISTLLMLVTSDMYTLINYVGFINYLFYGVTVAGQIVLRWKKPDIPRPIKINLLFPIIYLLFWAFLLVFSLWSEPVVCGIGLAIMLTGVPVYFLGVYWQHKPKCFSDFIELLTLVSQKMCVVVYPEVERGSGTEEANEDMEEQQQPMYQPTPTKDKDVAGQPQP

[7] = molecular target: Large neutral amino acids transporter small subunit 1 (Mus musculus, UniProt Q9Z127); assay: Ratio of Kin for L-leucine to Kin for test compound for LAT1-mediated drug uptake in mouse brain; assay type: ADME, tissue-based; settings: in vivo
Method in brief: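 In situ brain perfusion in anaesthetised adult male mice (ketamine/xylazine i.p.) via right common carotid at 2.5 mL/min, 37 °C. Perfusate was 0.157 µM [14C]-L-leucine for 30 s or 100 µM test compound for 60 s, then 2 s drug-free buffer at 4 °C. Kin = Qtot/(Cpf × T). Mean ± SD, n=3-4.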

[8] = Terminal half life in mouse brain at 23 umol/kg, ip administered as bolus by LC-MS analysis; assay type: ADME, organism-based; settings: read-out: beta t1/2; method in brief: as §2
[9] = tested on: Mus musculus; assay: Binding affinity to LAT1 in mouse brain assessed as inhibition of [14C]-L-leucine uptake at 23 umol/kg, ip measured post perfusion with [14C]-L-leucine; assay type: functional, organism-based; settings: TDE = time-dependent effect
Method in brief: (§5)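 Mice under ketamine/xylazine anaesthesia had the right common carotid artery cannulated. Brains were perfused at 37 °C, 2.5 mL/min, for 30 s with 0.157 µM [14C]-L-leucine, then 2 s with analyte-free buffer at 4 °C. Perfusion took place 10 or 180 min after 23 µmol/kg i.p. dosing.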

[10] = molecular target: T1, Large neutral amino acids transporter small subunit 1; assay: Competitive inhibition of [14C]-L-leucine uptake at LAT1 in human MCF7 cells preincubated for 5 mins followed by addition of substrate measured during 5 mins by liquid scintillation counting; assay type: cell-based
[11] = Cmax in mouse liver at 23 umol/kg, ip administered as bolus by LC-MS analysis; assay type: ADME, organism-based; design: dose 23 umol/kg, route intraperitoneal; settings: in vivo; method in brief: as §2
[12] = Terminal half life in mouse plasma at 23 umol/kg, ip administered as bolus by LC-MS analysis; assay type: ADME, organism-based; settings: read-out: beta t1/2; method in brief: as §3
[13] = molecular target: T1, Large neutral amino acids transporter small subunit 1; assay: Inhibition of LAT1 in human MCF7 cells assessed as potentiation of cisplatin-induced antiproliferative activity by measuring reduction in cell viability at 100 uM measured after 24 hrs by resazurin dye-based fluorimetric analysis; method in brief: as §4
[14] = Fraction unbound in mouse brain at 23 umol/kg, ip administered as bolus by LC-MS analysis; assay type: ADME, organism-based; method in brief: as §1
[15] = Metabolic stability in human plasma at 37 degreeC in presence of NADPH regenerating system measured after 2 hrs by HPLC analysis; assay type: ADME, cell-free
[16] = tested on: Mus musculus; assay: Binding affinity to LAT1 in mouse brain assessed as inhibition of [14C]-L-leucine uptake at 23 umol/kg, ip measured 10 mins post perfusion with [14C]-L-leucine; assay type: functional; method in brief: as §5
[17] = molecular target: T1, Large neutral amino acids transporter small subunit 1; assay: Competitive binding to LAT1 in human MCF7 cells at 100 uM after 30 mins in presence of MCT1 inhibitor phloretin by HPLC analysis; assay type: cell-based
Method in brief: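 MCF-7 cells incubated 30 min at 37 °C in HBSS (pH 7.4) holding 100 µM test compound plus 500 µM competitor. Cells washed three times with ice-cold HBSS and lysed in 0.1 M NaOH. Cell-associated compound measured by HPLC against a lysate-spiked standard curve and normalised to protein. Mean ± SD, n=3.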

[18] = tested on: MCF7; assay: Antiproliferative activity against human MCF7 cells assessed as reduction in cell viability measured after 72 hrs by resazurin dye-based fluorimetric analysis; assay type: functional
Method in brief: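 MCF-7 cells were seeded at 2 × 10^4 cells/well on collagen-coated plates and treated one day later. Agents were given alone or combined (25 or 100 µM with 100 µM partner drug) in growth medium for 3 days. Viability was read daily by resazurin fluorescence (ex 560/em 590 nm) and expressed relative to untreated controls.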

T1 sequence (Q01650 whole entry): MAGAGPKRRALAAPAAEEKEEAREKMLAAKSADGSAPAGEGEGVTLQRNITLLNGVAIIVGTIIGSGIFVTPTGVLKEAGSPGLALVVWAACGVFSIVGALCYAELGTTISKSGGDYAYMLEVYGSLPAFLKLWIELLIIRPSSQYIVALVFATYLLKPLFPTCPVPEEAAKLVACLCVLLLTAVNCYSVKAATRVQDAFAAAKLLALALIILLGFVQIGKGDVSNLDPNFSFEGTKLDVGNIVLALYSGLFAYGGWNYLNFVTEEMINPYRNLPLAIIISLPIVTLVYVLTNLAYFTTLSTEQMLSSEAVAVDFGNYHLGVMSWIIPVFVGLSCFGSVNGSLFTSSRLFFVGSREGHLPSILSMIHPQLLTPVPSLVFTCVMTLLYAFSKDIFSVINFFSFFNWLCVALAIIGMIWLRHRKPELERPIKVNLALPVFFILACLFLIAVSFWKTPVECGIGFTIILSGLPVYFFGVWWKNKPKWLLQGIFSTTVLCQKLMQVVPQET
Sequence of Large neutral amino acids transporter small subunit 1 (Mus musculus, UniProt Q9Z127) (Q9Z127 whole entry, the tested form may be a part): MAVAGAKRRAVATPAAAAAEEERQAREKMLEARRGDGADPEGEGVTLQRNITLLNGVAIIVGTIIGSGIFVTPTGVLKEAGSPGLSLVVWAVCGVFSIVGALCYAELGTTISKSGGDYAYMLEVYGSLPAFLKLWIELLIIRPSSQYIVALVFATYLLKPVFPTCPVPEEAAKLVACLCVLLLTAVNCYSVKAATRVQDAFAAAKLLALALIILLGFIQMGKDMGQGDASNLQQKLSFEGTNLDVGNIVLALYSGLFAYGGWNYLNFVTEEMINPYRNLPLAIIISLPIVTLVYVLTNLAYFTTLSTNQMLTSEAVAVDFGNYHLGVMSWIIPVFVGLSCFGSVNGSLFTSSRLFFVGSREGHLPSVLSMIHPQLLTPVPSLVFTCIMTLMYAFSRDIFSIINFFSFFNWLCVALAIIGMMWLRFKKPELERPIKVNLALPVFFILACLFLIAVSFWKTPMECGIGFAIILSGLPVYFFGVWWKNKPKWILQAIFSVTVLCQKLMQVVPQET

fraction unbound [1]: 0.0144
Cmax [2]: 4.9 nmol/g
half-life [3]: 12 min
concentration at 3 h [4]: 230 nM
inhibition [6]: inactive
Ratio [7]: 156
half-life [8]: 71.6 min
Activity [9]: Tde
pIC50 [10]: 4.74
inhibition [10]: Dose-dependent effect
Cmax [11]: 38.7 nmol/g
half-life [12]: 44.9 min
fraction unbound [14]: 0.0103
Stability [15]: Stable
Activity [17]: Active
pIC50 ([18]; MCF7, 72 h): 3.91
Structure (SMILES): CNC(=O)COc1ccc(-c2c(C#N)c(NC(=O)c3cccc(C[C@H](N)C(=O)O)c3)n3c(nc4ccccc43)c2C#N)cc1
Activity [5]: 42.7%
Activity [13]: 65%
inhibition in vivo at 23 µmol/kg [16]: 27%
Activity [18]: Dose-dependent effect
